Assay outcomes: PubChem, several laboratories
Most compounds without a hit are left out; they make up all but 1.8% or so of the library.
CAL PDZ FP-1: CAL PDZ (human) peptide binding inhibition | Q9HD26 | purified CAL PDZ, TMR-peptide fluorescence polarization, 1 h | inhibition, % at 24.9 µM | actives 0.92% (n = 300,000) | AID 602252;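 active means mean inhibition of at least 30% with at least half of replicates also reaching 30%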
Tn7 DDE FP: inhibitors of Tn7 peptide binding to human fibrin DD(E); FP displacement of FITC-Tn7 peptide from fibrin DD(E); 0% = median of compound wells per plate; P02675; inhibition, % at 8.3 µM; actives 0.13% (n = 370,000);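 active means inhibition above the mean of compounds falling within the control limits plus 3 SD of them, cut at about 14% in these data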
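Assay system: Human clot-derived fibrin DD(E) complex | Buffer or medium: Tris/NaCl/CaCl2 buffer, pH 7.8 | Repeats: One replicate per compound | Benchmarks: Aha-Tn7 high control | Measure: % inhibition scaled between sample-field median and high-control FP | Schedule: 10 min plus 3 h, room temperature | Signal: Fluorescence polarization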
Tn6 DDE FP: inhibitors of Tn6 peptide binding to human fibrin DD(E). actives 0.21% (n = 370,000). P02675. inhibition, % at 8.3 µM. Fibrin DD(E) TRITC-Tn6 fluorescence polarization displacement. AID 720509;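 active means inhibition above a per-campaign cutoff: mean of compounds within control limits plus 3 SD, cut at about 15% in these data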
GRK2 inh: blocks RNA aptamer binding to human GRK2. P25098. bead flow cytometry, FAM-aptamer displacement from GRK2. inhibition of aptamer binding, % at 10 µM. actives 0.59% (n = 330,000). AID 488847;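 active means inhibition of aptamer binding above 40%, roughly 3 SD of noise, on plates passing a quality check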;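 further: median bead fluorescence of bound FAM aptamer so fluorescent compounds give negative values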
Target sequence (P25098 whole entry, looked up): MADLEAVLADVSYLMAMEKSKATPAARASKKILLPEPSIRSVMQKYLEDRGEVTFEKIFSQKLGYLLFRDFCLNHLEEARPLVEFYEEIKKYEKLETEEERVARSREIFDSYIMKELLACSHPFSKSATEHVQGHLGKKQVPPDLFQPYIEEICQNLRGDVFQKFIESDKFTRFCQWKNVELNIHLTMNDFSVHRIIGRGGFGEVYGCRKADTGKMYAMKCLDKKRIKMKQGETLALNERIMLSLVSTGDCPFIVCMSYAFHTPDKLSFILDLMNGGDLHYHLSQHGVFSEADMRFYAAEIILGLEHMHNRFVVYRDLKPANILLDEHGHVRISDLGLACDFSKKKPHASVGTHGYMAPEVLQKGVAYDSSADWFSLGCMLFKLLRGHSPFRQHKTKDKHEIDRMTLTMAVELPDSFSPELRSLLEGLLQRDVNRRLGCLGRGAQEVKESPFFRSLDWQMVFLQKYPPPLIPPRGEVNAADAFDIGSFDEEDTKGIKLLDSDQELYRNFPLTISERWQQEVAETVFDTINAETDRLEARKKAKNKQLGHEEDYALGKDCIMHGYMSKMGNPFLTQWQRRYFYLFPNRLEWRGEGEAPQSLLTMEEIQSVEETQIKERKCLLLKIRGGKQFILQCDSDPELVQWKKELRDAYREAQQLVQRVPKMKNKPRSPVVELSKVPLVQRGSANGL
CAL PDZ FP-2: human CAL PDZ-peptide interaction inhibition | inhibition, % at 20 µM | Q9HD26 | purified CAL PDZ, TMR-peptide fluorescence polarization, 1 h | actives 0.02% (n = 330,000);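 active means highest replicate inhibition of at least 40%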
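Test system: purified CerCALP PDZ construct; Compound dosing: one concentration, 20 µM compound; Also added: TMR-labelled reporter peptide T*-PRC34 bound in PDZ groove; Read-out: inhibition from polarization loss; Controls: unlabelled peptide and DMSO controls; Signal: FP readout, S and P plane fluorescence; Incubation: 1 h at RT.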
ARNT TACC3 PPI: disrupts binding between human ARNT and TACC3. Q9Y6A5. AlphaScreen His-ARNT PAS-B/GST-TACC3 binding, luminescence; TACC3 fragment carries E629A point mutation. inhibition, % at 9.99 µM. actives 0.66% (n = 390,000);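 active means mean inhibition of replicates at least 50% and at least half of replicates each reaching 50%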
Tn7 DDE conf: confirmation of inhibitors of Tn7 binding to human fibrin DD(E); shares compounds with Tn7 DDE FP; FP displacement of TRITC-Tn7 peptide from DD(E); 0% set at plate's compound-well median; actives 5% (n = 460); inhibition, % at 8.3 µM;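 active means inhibition above the campaign cutoff, the mean of compounds within control limits plus 3 SD, cut at about 14% in these data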;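 further: displacers lower polarization since freed probe rises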
DDE Tn7 FP ctr: counter-screen hit for Tn7 peptide-fibrin DD(E) binding disruption | TRITC-Tn7 probe displacement, fluorescence polarization | inhibition, % at 8.3 µM | shares compounds with Tn7 DDE FP | actives 3% (n = 460);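 active means inhibition above the cutoff, the mean of compounds lying between the control bounds plus 3 SD of those compounds, cut at about 17% in these data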
A number is an active result; – = inactive; · = no result given.

SMILES	CAL PDZ FP-1	Tn7 DDE FP	Tn6 DDE FP	GRK2 inh	CAL PDZ FP-2	ARNT TACC3 PPI	Tn7 DDE conf	DDE Tn7 FP ctr
NS(=O)(=O)c1ccc(CCNc2nn3c(-c4ccc(F)c(Cl)c4)cnc3s2)cc1	·	14	–	·	·	·	–	–
Cc1ccc(/C=N\NC(=O)Cn2c(C)nc3ccccc32)o1	–	–	–	–	–	–	·	·
O=C(C[C@@H]1CC[C@@H]2[C@H](COC[C@@H](O)CN2Cc2ccc(Oc3ccccc3)cc2)O1)Nc1nccs1	·	·	·	·	·	–	·	·
CN(C)C(=O)[C@H]1[C@H](CO)[C@H]2Cn3c(ccc(-c4ccccc4)c3=O)[C@H]2N1Cc1ccccc1F	·	·	·	·	·	–	·	·
C/C(Cc1ccccc1)=N\NC(=O)CNC(=O)c1ccccc1	–	–	–	–	–	–	·	·
CC[C@H]1OC(=O)[C@H](C)[C@@H](O[C@H]2C[C@@](C)(OC)[C@@H](O)[C@H](C)O2)C(C)[C@@H](O[C@@H]2O[C@H](C)C[C@H](N(C)C)[C@H]2O)[C@](C)(O)C[C@@H](C)CN(C)[C@H](C)[C@@H](O)[C@]1(C)O (stereo partly drawn)	·	14	–	·	·	·	–	–
CCOc1cc(C(C(=O)NCC2CCCO2)N(C(=O)Cn2nnc3ccccc32)c2ccc(NC(C)=O)cc2)ccc1O (stereo not drawn)	–	31	–	–	–	–	–	–
Cc1ccc(NC(=O)CS(=O)CC(=O)N(c2ccc(C)cc2)C(C)C(=O)NC2CCCCC2)cc1 (stereo not drawn)	–	15	–	–	–	–	–	–
CC(=O)N(C)C[C@H]1Oc2cc(-c3cccc(C#N)c3)ccc2S(=O)(=O)N([C@H](C)CO)C[C@@H]1C	·	·	·	·	·	–	·	·
c1ccc(-c2ccc(CNC3CC3)cc2)cc1	–	14	–	–	–	–	–	–
COc1cccc(OC)c1C(=O)OCC(=O)NCCCc1ccccc1	–	15	–	–	–	–	–	–
CCCS(=O)(=O)n1nc(-c2ccc(C)cc2)cc1N	·	14	–	–	–	–	–	–
O=C(NC1CCCCC1)C1CCN(C(=O)c2ccc(Cl)cc2)CC1	–	–	–	–	–	–	·	·
C[C@H](NS(=O)(=O)OCC(Cl)(Cl)Cl)C1CC1c1ccccc1 (stereo partly drawn)	–	–	–	–	–	·	·	·
CC(=O)Nc1sc2c(c1-c1nc3ccccc3s1)CCN(C)C2	·	–	–	·	·	·	·	·
COc1ccc2c(c1)CO[C@H]([C@H](O)COC(C)=O)[C@H]2/C=C/c1ccccc1	·	15	–	·	·	·	–	–
COCCNC(=O)c1[nH]c(C(F)(F)F)nc1-c1ccccc1	·	15	–	·	·	·	–	–
CCOC(=O)C(C)(C)Oc1cccc2c1S(=O)(=O)c1ccccc1-2	–	14	–	–	–	–	–	–
C=CCOc1ccc(/C=C/C(=O)OCC(=O)NCCCc2ccccc2)cc1	–	14	–	–	–	–	–	–
C/C(=N\N1CCN(Cc2ccc(Cl)cc2)CC1)c1ccc([N+](=O)[O-])cc1	·	15	–	–	–	–	–	–
CCN(C(=O)COC(=O)c1cc(Cl)ccc1OC)c1c(N)n(Cc2ccccc2)c(=O)[nH]c1=O	·	14	–	–	–	–	–	–
Cc1ccc(S(=O)(=O)Nc2ccc3c(c2)CC(=O)N([C@@H](C)CO)C[C@@H](C)[C@H](CN(C)C(=O)NC(C)C)O3)cc1	·	·	·	·	·	–	·	·
COc1ccc(NC(=O)N(C)C[C@H]2Oc3ccc(NC(=O)Nc4c(C)noc4C)cc3C(=O)N([C@@H](C)CO)C[C@H]2C)cc1	·	·	·	·	·	–	·	·
CC(C)(C)c1cc(C(=O)N/N=C/c2ccc(F)cc2)n(-c2ccccc2)n1	–	14	–	–	–	–	–	–
